Assay outcomes from PubChem BioAssay.
This is a sample that favours compounds with a hit; in the whole collection about 4.6% have one here.
OX1R antag-1 = OX1R (HCRTR1) antagonists, primary screen, fluorescence, CHO/OX1R cells, Fluo-8 calcium, orexin A; Orexin/Hypocretin receptor type 1 (Homo sapiens), O43613; Fluo-8 calcium fluorescence; inhibition, % at 5 µM; 330,000 compounds, 0.43% hits;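 active = inhibition above its plate's threshold, mean inhibition of all tested compounds on the plate plus 3 SD, cut at about 37% in these data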;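 also: 0% = orexin A challenge wells and 100% = SB-334867-A antagonist wells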
Target sequence (O43613 whole entry, looked up): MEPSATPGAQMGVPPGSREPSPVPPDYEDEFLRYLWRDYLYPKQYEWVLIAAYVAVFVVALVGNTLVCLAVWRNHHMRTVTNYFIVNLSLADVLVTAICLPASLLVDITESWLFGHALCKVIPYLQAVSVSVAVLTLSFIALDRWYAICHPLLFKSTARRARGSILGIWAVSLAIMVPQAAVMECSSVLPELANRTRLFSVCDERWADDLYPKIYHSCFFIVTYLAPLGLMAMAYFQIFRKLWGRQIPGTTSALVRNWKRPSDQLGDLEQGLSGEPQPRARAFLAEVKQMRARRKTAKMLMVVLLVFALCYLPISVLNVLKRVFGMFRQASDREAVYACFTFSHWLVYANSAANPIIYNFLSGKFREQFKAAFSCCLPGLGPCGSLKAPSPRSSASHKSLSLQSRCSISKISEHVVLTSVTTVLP
GPR7 antagonist = GPR7 receptor antagonists, primary screen, cell-based, fluorescence, single concentration | Neuropeptides B/W receptor type 1 (Homo sapiens), P48145 | 290,000 compounds, 1.1% hits | inhibition, % at 4.4 µM | GPR7-expressing cells, fluorescence antagonist assay; in the data active = inhibition above about 16%, passing the limit was not always enough;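 also: cells stimulated with the agonist NPW; 0% = agonist with vehicle and 100% = vehicle without agonist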
CHO parental Ca = ATP-evoked calcium signal inhibitors, parental CHO, primary screen, counter-screen for OX1R antagonist project, cell-based, fluorescence, Fluo-8 calcium dye; parental CHO-K1, ATP-induced calcium, Fluo-8 fluorescence; inhibition, % at 5.6 µM; 330,000 compounds, 0.63% hits;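 active = inhibition above that plate's mean sample inhibition plus 3 SD, cut at about 26% in these data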;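 also: 0% = ATP-challenged DMSO wells and 100% = DMSO wells without ATP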
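Assay system: parental CHO cells; Read-out basis: percent inhibition of ATP-evoked calcium rise, normalized to controls; Benchmarks: ATP and no-ATP DMSO wells; Compound dosing: single nominal dose of 5.6 µM per compound; Signal: Fluo-8 calcium dye fluorescence; Also added: ATP as calcium-mobilizing challenge; Repeats: singlicate.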
OX1R antag-2 = antagonists of human orexin 1 receptor (OX1R). inhibition, % at 6.6 µM. OX1R-expressing cells, FRET antagonist read-out. 330,000 compounds, 1.8% hits; in the data active = inhibition mostly above about 38%, no sharp cut-off; inactive = mostly below about 40%;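 also: 0% = agonist challenge alone and 100% = reference antagonist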
TAAR1 agonist = human TAAR1 agonists, primary screen, Fluo-8 calcium fluorescence, CHO RD-HGA16 cells; Trace amine-associated receptor 1 (Homo sapiens), Q96RJ0; vehicle wells 0%, saturating PEA agonist 100%; activation, % at 3 µM; 360,000 compounds, 0.99% hits;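 active = activation above the mean activation of all test compounds in the run plus 3 SD, cut at about 38% in these data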
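Benchmarks: low control DMSO, high control PEA (EC100); System: CHO RD-HGA16 cells carrying human TAAR1 plus Gα16; Detection: Fluo-8 fluorescence, 5 s baseline then 140 s kinetic read; Schedule: 17-24 h plating, Fluo-8 75 min 37 °C, 30 min RT; Read-out basis: % activation from peak over basal fluorescence ratio, DMSO-to-PEA scaled.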
TAAR1 antag = human TAAR1 antagonists, primary screen, Fluo-8 calcium fluorescence, CHO RD-HGA16 cells; Trace amine-associated receptor 1 (Homo sapiens), Q96RJ0; antagonist; inhibition, % at 3 µM; 360,000 compounds, 1.5% hits; AID 624466, 2012;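 active = inhibition above a per-plate cutoff, the mean inhibition of test compounds on that plate plus 3 SD, cut at about 49% in these data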;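 also: 0% = DMSO plus EC80 beta-PEA response and 100% = DMSO alone without agonist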
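Material: CHO RD-HGA16 cells bearing hTAAR1; compound dosing: one-point dosing, 3 µM nominal final; schedule: dye loading 75 min at 37 °C, then 30 min room temperature; measured by: calcium fluorescence with Fluo-8; control set: vehicle and agonist controls; replication: n of 1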
TAAR1 ag conf = human TAAR1 agonists, retest of hits, confirmation, Fluo-8 calcium fluorescence, CHO RD-HGA16 cells; AID 651783, 2012; 2,400 compounds, 82% hits; scaled: DMSO 0%, maximal phenethylamine 100%; activation, % at 3 µM; shares compounds with TAAR1 agonist;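 active = activation above a cutoff set at the run's mean compound activation plus 3 SD, cut at about 39% in these data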
Ga16 ag counter = nonselective calcium mobilization agonists, CHO-Ga16 cells, counter-screen for hTAAR1 agonist project, cell-based, fluorescence, CHO-Ga16 parental line. shares compounds with TAAR1 agonist. Fluo-8 calcium fluorescence; normalized to maximal ATP response, DMSO zero. 2,400 compounds, 50% hits. activation, % at 3 µM;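 active = activation above the run cutoff, the mean activation over all tested wells plus 3 SD, cut at about 12% in these data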;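 also: 0% = DMSO wells and 100% = maximal ATP response on the peak over basal ratio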
TAAR1 desens = TAAR1 desensitization by agonist hits, confirmation, counter-screen for TAAR1 agonist project, cell-based, fluorescence, tachyphylaxis | inhibition, % at 3 µM | 2,400 compounds, 46% hits | CHO RD-HGA16 hTAAR1, Fluo-8 calcium, beta-PEA response inhibition | shares compounds with TAAR1 agonist;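 active = inhibition above the run cutoff, the mean inhibition of all test compounds plus 3 SD, cut at about 49% in these data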;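 also: beta-PEA stimulus applied at its EC80; loss of beta-PEA calcium signal after compound pretreatment read as receptor desensitization; 0% = DMSO with beta-PEA at EC80 and 100% = DMSO alone without agonist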
Ga16 antag count = inhibition of ATP-evoked calcium response in CHO-Ga16 cells, counter-screen for TAAR1 agonist project, cell-based, fluorescence | shares compounds with TAAR1 agonist | CHO-Ga16 ATP-induced calcium, Fluo-8 fluorescence | inhibition, % at 3 µM | 2,400 compounds, 39% hits | AID 651952, 2012;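 active = inhibition above the plate's mean compound inhibition plus 3 SD, computed per plate, cut at about 22% in these data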;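 also: 0% = EC80 ATP with DMSO and 100% = DMSO wells without ATP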
An asterisk follows results filed as active; . = not tested or not shown.

SMILES | OX1R antag-1 | GPR7 antagonist | CHO parental Ca | OX1R antag-2 | TAAR1 agonist | TAAR1 antag | TAAR1 ag conf | Ga16 ag counter | TAAR1 desens | Ga16 antag count
CCc1c(C(=O)NCCc2cccc(C)c2)[nH]c(C)c1C(C)=O | -19 | 10 | -11 | 10 | 68* | 26 | 53* | 9 | 26 | 24*
C=CCN1C(c2cccc(C(F)(F)F)c2)=CS/C1=C(\C#N)c1nnc(N2CCOCC2)n1-c1ccccc1 | . | . | . | . | 6 | 9 | . | . | . | .
COc1ccc(OCC(=O)NNC(=S)NC(=O)c2ccc(Br)o2)cc1 | -8 | -5 | -8 | -2 | 55* | 14 | 34 | 18* | 24 | 21
Cc1ccc(-c2cc(-c3ccc(C)cc3O)[nH]n2)cc1 | -31 | -15 | -16 | 10 | 5 | -3 | . | . | . | .
Cc1ccc(C(=O)NNC(=S)NC(=O)c2ccccc2)cc1 | 57* | . | 34* | 20 | 167* | 106* | 136* | 92* | 93* | 79*
CCCCOc1ccccc1C(=O)NNC(=S)NC(=O)c1ccccc1[N+](=O)[O-] | -1 | -3 | -9 | 14 | 85* | 34 | 43* | 43* | 37 | 41*
COc1ccccc1CNC(=O)Nc1nc(C(N)C(C)C)cs1 (configuration not stated) | . | . | . | . | 2 | 2 | . | . | . | .
COc1ccc2cc(C[C@@H]3CC[C@@H](CO)O3)ccc2c1 | 2 | . | -5 | 1 | 2 | 5 | . | . | . | .
c1ccc2c(c1)OCc1nccn1-2 | . | . | . | . | 0 | 15 | . | . | . | .
S=C(NCCC(c1ccccc1)c1ccccc1)Nc1ccc(Cl)cc1 | 16 | 16 | -15 | 17 | 10 | 33 | . | . | . | .
Cc1cc(/C=N\NC(=O)COc2cccc3cccnc23)c(C)n1-c1ccccc1 | -32 | 1 | -20 | 20 | 5 | 10 | . | . | . | .
Cc1cc(C)nc(N2CCCC(C(=O)NCCc3ccccc3F)C2)n1 (configuration not stated) | -14 | 8 | -31 | 12 | 45* | 8 | 76* | 2 | 38 | 11
CCCCNC(=O)C(NC(=O)Cc1cc(OC)cc(OC)c1)C(=O)c1ccccc1 (configuration not stated) | . | . | . | . | -1 | -4 | . | . | . | .
C[C@H](O)[C@@H]1C(=O)N2CCc3c([nH]c4cccc(-c5ccccc5)c34)[C@@H]2C[C@@H]1N(C)C(=O)NC1CCCCC1 | . | . | . | . | -1 | 13 | . | . | . | .
O=C(Oc1ccc(Br)cc1C(=S)N1CCCC1)c1ccccc1F | -12 | -2 | -15 | 18 | 94* | 57* | -3 | 3 | 8 | 7
O=C(N[C@H](C(=O)N1CCC[C@H]1C(=O)NCCc1ccccc1Cl)C1CCCCC1)C1CC1 | . | . | . | . | 46* | 34 | 73* | 1 | 78* | 6
O=[N+]([O-])c1cccc(NC(=S)N2CCc3ccccc3C2)c1 | -3 | 19 | -3 | 9 | 55* | 31 | 50* | 6 | 21 | 16
COc1ccc(NS(=O)(=O)c2cccc(C(=O)OCC(=O)Nc3cc(C)on3)c2)cc1 | -16 | 10 | -16 | 28 | 6 | -1 | . | . | . | .
